Laboratory results from PMC3286832 (Nature Communications, 2011).

How the values were obtained:
[1] = system: DNA methylation, H3K9 methylation, H3K4 methylation; conditions: ref [4]; cited from earlier work
G9a catalytic SET domain = G9a catalytic SET domain (Homo sapiens, UniProt Q96KQ7); experiment: In vitro methylation assay with G9a catalytic SET domain; type: biochemical; conditions: [methyl-3H]AdoMet, 30 °C, 8 min, pH 8.5, SDS–PAGE and fluorography
Method in brief: (§1)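 E. coli-expressed hG9a or hGLP SET domain (1.6 μM) was incubated with 13.0 μM substrate (mDnmt3a N-terminal fragments or other GST-tagged proteins) and 2.8 μM [methyl-3H]AdoMet in 20 mM Tris–HCl pH 8.5 at 30 °C for 8 min. Products were resolved by SDS–PAGE and detected by fluorography/autoradiography.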

GLP catalytic SET domain = GLP catalytic SET domain (Homo sapiens, UniProt Q9H9B1); experiment: In vitro methylation assay with GLP catalytic SET domain; type: biochemical; conditions: [methyl-3H]AdoMet, SDS–PAGE and fluorography / autoradiogram
Method in brief: as §1

MPP8 chromodomain = target: T1, MPP8 chromodomain (Homo sapiens, UniProt Q99549); experiment: Co-crystal structure MPP8 chromodomain–hDNMT3AK47me2 peptide; type: binding
T1 sequence (Q99549 59-118 limits assumed): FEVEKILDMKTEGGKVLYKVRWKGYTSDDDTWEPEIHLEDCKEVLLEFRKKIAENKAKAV

Chain of GLP catalytic SET domain (Q9H9B1 1126-1243 limits assumed): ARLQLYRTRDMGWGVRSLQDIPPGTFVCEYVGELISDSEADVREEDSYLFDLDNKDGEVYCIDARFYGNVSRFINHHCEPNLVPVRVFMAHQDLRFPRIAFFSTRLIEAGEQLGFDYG
Chain of G9a catalytic SET domain (Q96KQ7 1038-1155 limits assumed): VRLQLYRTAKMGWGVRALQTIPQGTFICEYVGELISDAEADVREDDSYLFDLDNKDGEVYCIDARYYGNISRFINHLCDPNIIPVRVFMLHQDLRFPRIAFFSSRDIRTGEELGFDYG

| Compound | methylation by GLP (GLP catalytic SET domain) | also measured |
| --- | --- | --- |
| Nc1ncn([C@H]2C[C@H](O)[C@@H](CO)O2)c(=O)n1 [5-aza-2′-deoxycytidine] |  | effect on DNA, H3K9 and H3K4 methylation [1]: leads to depletion of DNA methylation and of H3K9 methylation, and a corresponding increase in H3K4 methylation |
| Dnmt3a-N: N-terminal fragment of mouse Dnmt3a (residues 1–274) | methylate the N-terminal fragment of Dnmt3a | methylation by G9a (G9a catalytic SET domain): methylate the N-terminal fragment of Dnmt3a |
| YEPSTTARKVGRPGR [hDNMT3AK47me2] |  | pairwise root-mean-square-deviation to MPP8-H3K9me3 structure (MPP8 chromodomain; 54 pairs of main-chain atoms, vs PDB 3QO2): ~ 0.6 Å; binding mode in MPP8 chromodomain (MPP8 chromodomain; crystal structure (3SVM)): bound in an extended conformation in an acidic cleft of the chromodomain |
| hDNMT3A K47R (residues 1–223): K47R substitution in hDNMT3A N-terminal domain | eliminates methylation |  |
| hDNMT3A residues 1–94: GST-tagged hDNMT3A N-terminal fragment | are methylated |  |
| hDNMT3A residues 1–223: GST-tagged hDNMT3A N-terminal fragment | are methylated |  |
